For 33 molecules, Activity results are on record in ChEMBL document CHEMBL2146397, “The Substrate-Activity-Screening methodology applied to receptor tyrosine kinases: a proof-of-concept study” (Eur J Med Chem, 2012).

Structures are written as SMILES. Square brackets hold non-standard residues; d marks the D form. Peptide text beside a SMILES is read from it. * marks the point of attachment. Trp(6-Cl) = N[C@@H](Cc1c[nH]c2cc(Cl)ccc12)C(=O)O; X2 = O=C(O)[C@H]1CCCC[C@@H]1C(=O)*

The target in the experiment is Insulin-like growth factor 1 receptor (Homo sapiens, UniProt P08069). In words: Activity at pre-activated human GST-His6-tagged IGF-1R expressed in Sf9 cells assessed as initial phosphorylation rate at 10 uM measured every 2 mins for 60 mins by Michaelis-Menten constant based ADP Quest assay. In short, it runs like this: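 Reaction buffer was the same plus 0.1 mg/mL BSA, with kinase, peptide substrate and detection reagents. Started with ATP; fluorescence read every 2 min for 60 min; 3 independent experiments.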
Insulin-like growth factor 1 receptor, sequence (P08069 31-736 limits assumed): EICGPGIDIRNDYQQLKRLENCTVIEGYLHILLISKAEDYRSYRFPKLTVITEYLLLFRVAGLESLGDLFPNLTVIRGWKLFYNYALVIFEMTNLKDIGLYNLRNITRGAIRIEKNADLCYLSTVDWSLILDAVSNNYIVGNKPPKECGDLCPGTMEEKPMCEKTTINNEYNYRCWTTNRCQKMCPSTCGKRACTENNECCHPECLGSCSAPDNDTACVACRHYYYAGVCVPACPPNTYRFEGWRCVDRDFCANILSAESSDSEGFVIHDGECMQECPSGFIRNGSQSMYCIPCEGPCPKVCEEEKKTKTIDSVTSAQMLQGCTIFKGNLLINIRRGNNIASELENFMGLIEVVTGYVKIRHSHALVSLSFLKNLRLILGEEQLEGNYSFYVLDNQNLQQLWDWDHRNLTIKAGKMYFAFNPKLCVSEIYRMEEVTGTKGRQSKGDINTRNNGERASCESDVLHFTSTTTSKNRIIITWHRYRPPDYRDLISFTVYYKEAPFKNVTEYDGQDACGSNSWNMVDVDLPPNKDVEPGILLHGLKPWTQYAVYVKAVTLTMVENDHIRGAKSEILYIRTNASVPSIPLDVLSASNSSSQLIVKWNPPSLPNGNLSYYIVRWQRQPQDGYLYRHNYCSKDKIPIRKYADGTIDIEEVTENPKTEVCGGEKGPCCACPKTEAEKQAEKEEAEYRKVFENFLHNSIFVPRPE
Insulin-like growth factor 1 receptor, sequence (P08069 741-1367 limits assumed): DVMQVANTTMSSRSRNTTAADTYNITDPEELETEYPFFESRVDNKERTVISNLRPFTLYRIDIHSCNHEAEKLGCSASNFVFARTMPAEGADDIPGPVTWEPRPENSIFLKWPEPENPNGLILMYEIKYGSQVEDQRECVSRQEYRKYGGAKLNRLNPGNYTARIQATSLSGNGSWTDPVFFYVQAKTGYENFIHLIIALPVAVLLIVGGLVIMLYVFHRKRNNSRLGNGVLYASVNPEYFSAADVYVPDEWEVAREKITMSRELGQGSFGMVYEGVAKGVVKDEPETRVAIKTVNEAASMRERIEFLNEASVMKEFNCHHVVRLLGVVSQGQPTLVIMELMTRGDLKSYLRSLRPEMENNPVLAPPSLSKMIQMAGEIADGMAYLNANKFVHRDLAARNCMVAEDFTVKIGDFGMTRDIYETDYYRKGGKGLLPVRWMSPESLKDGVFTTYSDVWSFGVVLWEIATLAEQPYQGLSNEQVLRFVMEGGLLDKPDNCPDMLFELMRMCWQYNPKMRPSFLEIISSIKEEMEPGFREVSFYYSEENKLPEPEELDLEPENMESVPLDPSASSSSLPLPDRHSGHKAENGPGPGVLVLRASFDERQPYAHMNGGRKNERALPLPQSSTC

With `CNC(=O)[C@H](Cc1ccccc1)NC(=O)[C@H](CCC(=O)O)NC(=O)[C@H](Cc1ccccc1)NC(=O)[C@H](Cc1ccc(O)cc1)NC(=O)CCC(=O)O` (HELM PEPTIDE1{[O=C(O)CCC(=O)[*:2]].Y.F.E.F.[CN[*:1]]}$$$$V2.0), the Activity worked out at 0.25 nM/s.

For `CNC(=O)[C@H](Cc1c[nH]c2ccccc12)NC(=O)[C@H](CCC(=O)O)NC(=O)[C@H](Cc1ccccc1)NC(=O)[C@H](Cc1ccc(O)cc1)NC(=O)[C@H]1CCCC[C@@H]1C(=O)O`, the Activity came out at 10.9 nM/s. Regarding `CNC(=O)[C@@H](Cc1c[nH]c2ccccc12)NC(=O)CNC(=O)[C@H](Cc1ccccc1)NC(=O)[C@H](Cc1ccc(O)cc1)NC(=O)[C@H](CC(=O)O)NC(C)=O`, the Activity worked out at 0.09 nM/s. As for `CNC(=O)[C@H](Cc1ccccc1)NC(=O)[C@H](CCC(=O)O)NC(=O)[C@H](Cc1ccccc1)NC(=O)[C@H](Cc1ccc(O)cc1)NC(=O)c1ccccc1[N+](=O)[O-]` (HELM PEPTIDE1{[O=C(c1ccccc1[N+](=O)[O-])[*:2]].Y.F.E.F.[CN[*:1]]}$$$$V2.0), the figure is 4.6 nM/s; as for `CNC(=O)[C@H](Cc1c[nH]c2ccccc12)NC(=O)[C@H](CCC(=O)O)NC(=O)[C@H](Cc1ccccc1)NC(=O)[C@H](Cc1ccc(O)cc1)NC(=O)[C@H](CC(N)=O)NC(C)=O` (HELM PEPTIDE1{[ac].N.Y.F.E.W.[CN[*:1]]}$$$$V2.0), 2.8 nM/s. For `CNC(=O)[C@H](Cc1c[nH]c2cc(Cl)ccc12)NC(=O)[C@H](CCC(=O)O)NC(=O)[C@H](Cc1ccccc1)NC(=O)[C@H](Cc1ccc(O)cc1)NC(=O)[C@H](CCC(=O)O)NC(C)=O` (HELM PEPTIDE1{[ac].E.Y.F.E.[O=C([C@H](Cc1c[nH]c2cc(Cl)ccc12)N[*:1])[*:2]].[CN[*:1]]}$$$$V2.0), the Activity was 3.3 nM/s. As for `CNC(=O)[C@H](Cc1ccccc1)NC(=O)[C@H](CCC(=O)O)NC(=O)[C@H](Cc1ccccc1)NC(=O)[C@H](Cc1ccc(O)cc1)NC(=O)[C@@H]1CCCC[C@H]1C(=O)O` (HELM PEPTIDE1{[O=C(O)[C@@H]1CCCC[C@H]1C(=O)[*:2]].Y.F.E.F.[CN[*:1]]}$$$$V2.0), the figure is 0.17 nM/s; as for `CNC(=O)[C@H](Cc1c[nH]c2cc(Cl)ccc12)NC(=O)[C@H](CCC(=O)O)NC(=O)[C@H](Cc1ccccc1)NC(=O)[C@H](Cc1ccc(O)cc1)NC(=O)[C@H]1CCCC[C@@H]1C(=O)O` (X2-YFE[Trp(6-Cl)]-NHMe), 7.5 nM/s. As for `CNC(=O)[C@H](Cc1ccc(Cl)c(Cl)c1)NC(=O)CNC(=O)[C@H](Cc1ccccc1)NC(=O)[C@H](Cc1ccc(O)cc1)NC(=O)[C@H](CC(=O)O)NC(C)=O` (HELM PEPTIDE1{[ac].D.Y.F.G.[O=C([C@H](Cc1ccc(Cl)c(Cl)c1)N[*:1])[*:2]].[CN[*:1]]}$$$$V2.0), the figure is 0.55 nM/s.

Consider `CNC(=O)[C@H](Cc1ccc(Cl)c(Cl)c1)NC(=O)[C@H](CCC(=O)O)NC(=O)[C@H](Cc1ccccc1)NC(=O)[C@H](Cc1ccc(O)cc1)NC(=O)[C@H](CC(=O)O)NC(C)=O` (HELM PEPTIDE1{[ac].D.Y.F.E.[O=C([C@H](Cc1ccc(Cl)c(Cl)c1)N[*:1])[*:2]].[CN[*:1]]}$$$$V2.0), for which the Activity turned out to be 2.1 nM/s. As for `CNC(=O)[C@H](Cc1ccccc1)NC(=O)[C@H](CCC(=O)O)NC(=O)[C@H](Cc1ccccc1)NC(=O)[C@H](Cc1ccc(O)cc1)NC(=O)[C@H]1CCCC[C@@H]1C(=O)O` (HELM PEPTIDE1{[O=C(O)[C@H]1CCCC[C@@H]1C(=O)[*:2]].Y.F.E.F.[CN[*:1]]}$$$$V2.0), the figure is 5.2 nM/s; as for `CNC(=O)[C@H](Cc1ccccc1)NC(=O)[C@H](CCC(=O)O)NC(=O)[C@H](Cc1ccccc1)NC(=O)[C@H](Cc1ccc(O)cc1)NC(=O)[C@H](CC(N)=O)NC(C)=O` (HELM PEPTIDE1{[ac].N.Y.F.E.F.[CN[*:1]]}$$$$V2.0), 0.46 nM/s; as for `CNC(=O)[C@H](Cc1ccc2ccccc2c1)NC(=O)CNC(=O)[C@H](Cc1ccccc1)NC(=O)[C@H](Cc1ccc(O)cc1)NC(=O)[C@H](CC(=O)O)NC(C)=O` (HELM PEPTIDE1{[ac].D.Y.F.G.[O=C([C@H](Cc1ccc2ccccc2c1)N[*:1])[*:2]].[CN[*:1]]}$$$$V2.0), 0.24 nM/s.

Consider `CNC(=O)[C@H](Cc1ccc(Cl)cc1)NC(=O)[C@H](CCC(=O)O)NC(=O)[C@H](Cc1ccccc1)NC(=O)[C@H](Cc1ccc(O)cc1)NC(=O)[C@H](CC(=O)O)NC(C)=O` (HELM PEPTIDE1{[ac].D.Y.F.E.[O=C([C@H](Cc1ccc(Cl)cc1)N[*:1])[*:2]].[CN[*:1]]}$$$$V2.0), for which the Activity was determined as 2.6 nM/s. For `CNC(=O)[C@H](Cc1ccccc1)NC(=O)[C@H](CCC(=O)O)NC(=O)[C@H](Cc1ccccc1)NC(=O)[C@H](Cc1ccc(O)cc1)NC(=O)[C@@H]1CCCC[C@@H]1C(=O)O` (HELM PEPTIDE1{[O=C(O)[C@H]1CCCC[C@H]1C(=O)[*:2]].Y.F.E.F.[CN[*:1]]}$$$$V2.0), the Activity was 1.1 nM/s. Then `CNC(=O)[C@H](Cc1c[nH]c2ccccc12)NC(=O)[C@H](CCC(=O)O)NC(=O)[C@H](Cc1ccccc1)NC(=O)[C@H](Cc1ccc(O)cc1)NC(C)=O` (HELM PEPTIDE1{[ac].Y.F.E.W.[CN[*:1]]}$$$$V2.0), with 0.17 nM/s. Then `CNC(=O)[C@H](Cc1ccccc1)NC(=O)[C@H](CCC(=O)O)NC(=O)[C@H](Cc1ccccc1)NC(=O)[C@H](Cc1ccc(O)cc1)NC(=O)[C@@H]1CCC[C@H]1C(=O)O` (HELM PEPTIDE1{[O=C(O)[C@@H]1CCC[C@H]1C(=O)[*:2]].Y.F.E.F.[CN[*:1]]}$$$$V2.0), with 3.8 nM/s; and `CNC(=O)[C@H](Cc1c[nH]c2ccccc12)NC(=O)CNC(=O)[C@H](Cc1ccccc1)NC(=O)[C@H](Cc1ccc(O)cc1)NC(=O)[C@H](CC(=O)O)NC(C)=O`, with 1.7 nM/s.

Take `CNC(=O)[C@H](Cc1ccccc1)NC(=O)[C@H](CCC(=O)O)NC(=O)[C@H](Cc1ccccc1)NC(=O)[C@H](Cc1ccc(O)cc1)NC(=O)C1CCC1C(=O)O` (stereo partly drawn) (HELM PEPTIDE1{[O=C(O)C1CCC1C(=O)[*:2]].Y.F.E.F.[CN[*:1]]}$$$$V2.0): the Activity was found to be 1.9 nM/s. Turning to `CNC(=O)[C@H](Cc1c[nH]c2ccccc12)NC(=O)[C@H](CCC(=O)O)NC(=O)[C@H](Cc1ccccc1)NC(=O)[C@H](Cc1ccc(O)cc1)NC(=O)[C@@H]1CCC[C@H]1C(=O)O` (HELM PEPTIDE1{[O=C(O)[C@@H]1CCC[C@H]1C(=O)[*:2]].Y.F.E.W.[CN[*:1]]}$$$$V2.0), the Activity worked out at 5.4 nM/s. `CNC(=O)[C@@H](Cc1c[nH]c2ccccc12)NC(=O)[C@H](CCC(=O)O)NC(=O)[C@H](Cc1ccccc1)NC(=O)[C@H](Cc1ccc(O)cc1)NC(=O)[C@H](CC(=O)O)NC(C)=O`: the Activity was found to be 0.28 nM/s.

For the molecule `CNC(=O)[C@H](Cc1c[nH]c2ccccc12)NC(=O)[C@H](CCC(=O)O)NC(=O)[C@H](Cc1ccccc1)NC(=O)[C@H](Cc1ccc(O)cc1)NC(=O)[C@H]1CCC[C@@H]1C(=O)O` (HELM PEPTIDE1{[O=C(O)[C@H]1CCC[C@@H]1C(=O)[*:2]].Y.F.E.W.[CN[*:1]]}$$$$V2.0), the Activity worked out at 0.84 nM/s. Then `CNC(=O)[C@H](Cc1c[nH]c2ccccc12)NC(=O)[C@H](CCC(=O)O)NC(=O)[C@H](Cc1ccccc1)NC(=O)[C@H](Cc1ccc(O)cc1)NC(=O)[C@@H]1CCCC[C@@H]1C(=O)O`, with 4.6 nM/s. As for `CNC(=O)[C@H](Cc1c[nH]c2cc(Cl)ccc12)NC(=O)CNC(=O)[C@H](Cc1ccccc1)NC(=O)[C@H](Cc1ccc(O)cc1)NC(=O)[C@H](CC(=O)O)NC(C)=O` (HELM PEPTIDE1{[ac].D.Y.F.G.[O=C([C@H](Cc1c[nH]c2cc(Cl)ccc12)N[*:1])[*:2]].[CN[*:1]]}$$$$V2.0), the figure is 2.1 nM/s; as for `CNC(=O)[C@H](Cc1ccccc1)NC(=O)[C@H](CCC(=O)O)NC(=O)[C@H](Cc1ccccc1)NC(=O)[C@H](Cc1ccc(O)cc1)NC(=O)[C@H]1CCC[C@@H]1C(=O)O` (HELM PEPTIDE1{[O=C(O)[C@H]1CCC[C@@H]1C(=O)[*:2]].Y.F.E.F.[CN[*:1]]}$$$$V2.0), 0.24 nM/s; as for `CNC(=O)[C@H](Cc1c[nH]c2ccccc12)NC(=O)[C@H](CCC(=O)O)NC(=O)[C@H](Cc1ccccc1)NC(=O)[C@H](Cc1ccc(O)cc1)NC(=O)c1ccccc1[N+](=O)[O-]` (HELM PEPTIDE1{[O=C(c1ccccc1[N+](=O)[O-])[*:2]].Y.F.E.W.[CN[*:1]]}$$$$V2.0), 3.3 nM/s. As for `CNC(=O)[C@H](Cc1c[nH]c2ccccc12)NC(=O)[C@H](CCC(=O)O)NC(=O)[C@H](Cc1ccccc1)NC(=O)[C@H](Cc1ccc(O)cc1)NC(=O)[C@H](CCC(=O)O)NC(C)=O`, the figure is 2.5 nM/s. As to `CNC(=O)[C@H](Cc1ccc2ccccc2c1)NC(=O)[C@H](CCC(=O)O)NC(=O)[C@H](Cc1ccccc1)NC(=O)[C@H](Cc1ccc(O)cc1)NC(=O)[C@H](CC(=O)O)NC(C)=O` (HELM PEPTIDE1{[ac].D.Y.F.E.[O=C([C@H](Cc1ccc2ccccc2c1)N[*:1])[*:2]].[CN[*:1]]}$$$$V2.0), the Activity came to 3.4 nM/s. On to `CNC(=O)[C@@H](Cc1c[nH]c2ccccc12)NC(=O)[C@H](CCC(=O)O)NC(=O)[C@H](Cc1ccccc1)NC(=O)[C@H](Cc1ccc(O)cc1)NC(=O)[C@H]1CCCC[C@@H]1C(=O)O`, for which the Activity worked out at 0.51 nM/s. As for `CNC(=O)[C@H](Cc1c[nH]c2ccccc12)NC(=O)[C@H](CCC(=O)O)NC(=O)[C@H](Cc1ccccc1)NC(=O)[C@H](Cc1ccc(O)cc1)NC(=O)CCC(=O)O` (HELM PEPTIDE1{[O=C(O)CCC(=O)[*:2]].Y.F.E.W.[CN[*:1]]}$$$$V2.0), the figure is 1.45 nM/s; as for `CNC(=O)[C@H](Cc1c[nH]c2ccccc12)NC(=O)[C@H](CCC(=O)O)NC(=O)[C@H](Cc1ccccc1)NC(=O)[C@H](Cc1ccc(O)cc1)NC(=O)C1CCC1C(=O)O` (stereo partly drawn) (HELM PEPTIDE1{[O=C(O)C1CCC1C(=O)[*:2]].Y.F.E.W.[CN[*:1]]}$$$$V2.0), 4.3 nM/s.

For the molecule `CNC(=O)[C@H](Cc1c[nH]c2ccccc12)NC(=O)[C@H](CCC(=O)O)NC(=O)[C@H](Cc1ccccc1)NC(=O)[C@H](Cc1ccc(O)cc1)NC(=O)[C@@H]1CCCC[C@H]1C(=O)O`, the Activity came to 1.1 nM/s. As for `CNC(=O)[C@H](Cc1ccc(Cl)cc1)NC(=O)[C@H](CCC(=O)O)NC(=O)[C@H](Cc1ccccc1)NC(=O)[C@H](Cc1ccc(O)cc1)NC(=O)[C@H](CCC(=O)O)NC(C)=O` (HELM PEPTIDE1{[ac].E.Y.F.E.[O=C([C@H](Cc1ccc(Cl)cc1)N[*:1])[*:2]].[CN[*:1]]}$$$$V2.0), the figure is 0.26 nM/s.
